{
  "source": "ChEMBL document CHEMBL4196182",
  "about": "“Hexaricins, Pradimicin-like Polyketides from a Marine Sediment-Derived Streptosporangium sp. and Their Antioxidant Effects” (J Nat Prod, 2018)",
  "assay_type_in_all_cases": "functional",
  "key": {"[1]": {"test": "Antioxidant activity assessed as DPPH radical scavenging activity incubated for 30 mins by UV/visible spectrophotometric analysis", "how_it_was_run": "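Test samples in MeOH at 1.875−120 μg/mL reacted with DPPH in MeOH (negative control DPPH 0.1 mM). Absorbance read at 517 nm; scavenging % computed against the DPPH-only control, correcting for sample absorbance without DPPH. EC50 is the concentration giving 50% scavenging. Independent repeats at least three times, reported as mean ± standard deviation.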"}, "[2]": {"test": "Antioxidant activity assessed as hydroxyl radical scavenging activity incubated for 10 mins in presence of salicylic acid", "how_it_was_run": "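Modified Smirnoff method. Equal volumes of sample in MeOH, FeSO4 (6 mM) and ethanolic salicylic acid (6 mM), then H2O2 (6 mM), giving final sample levels of 0.2−1 mg/mL. Held 10 min at room temperature, then read at 510 nm. Scavenging % uses blanks with and without H2O2 against the negative control. EC50 taken at 50% scavenging. Repeated at least three times, mean ± standard deviation.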"}, "[3]": {"test": "Antioxidant activity assessed as superoxide anion radical scavenging activity incubated for 20 mins measured every 30 secs for 5 mins in presence of pyrogallol"}},
  "data": [
    {"smiles": "COc1c2c(c(O)c3c1[C@H](OC(=O)C(C)C)Cc1cc4c(c(O)c1-3)C(=O)O[C@H](C)C4)C(=O)c1cccc(O)c1C2=O", "values": [
      {"measurement": "EC50", "setting": "[1]", "result": 30, "unit": "µM"},
      {"measurement": "EC50", "setting": "[2]", "result": 804, "unit": "µM"},
      {"measurement": "EC50", "setting": "[3]", "result": 746, "unit": "µM"}
    ]},
    {"smiles": "COc1c2c(c(O)c3c1[C@H](O)Cc1cc4c(c(O)c1-3)C(=O)O[C@H](C)C4)C(=O)c1cccc(O)c1C2=O", "values": [
      {"measurement": "EC50", "setting": "[1]", "result": 21, "unit": "µM"},
      {"measurement": "EC50", "setting": "[2]", "result": 723, "unit": "µM"},
      {"measurement": "EC50", "setting": "[3]", "result": 589, "unit": "µM"}
    ]},
    {"smiles": "COc1c2c(c(O)c3c1C(=O)c1c(O)cccc1C3=O)-c1c(cc3c(c1O)C(=O)OC(C)(O)C3)CC2", "note": "(centres undefined)", "values": [
      {"measurement": "EC50", "setting": "[1]", "result": 2.9, "unit": "µM"},
      {"measurement": "EC50", "setting": "[2]", "result": 619, "unit": "µM"},
      {"measurement": "EC50", "setting": "[3]", "result": 83, "unit": "µM"}
    ]},
    {"smiles": "COc1c2c(c(O)c3c1C(=O)c1c(O)cccc1C3=O)-c1c(cc3c(c1O)C(=O)O[C@H](C)C3)CC2", "values": [
      {"measurement": "EC50", "setting": "[1]", "result": 42, "unit": "µM"},
      {"measurement": "EC50", "setting": "[2]", "result": 1530, "unit": "µM"},
      {"measurement": "EC50", "setting": "[3]", "result": 1100, "unit": "µM"}
    ]},
    {"smiles": "CCC(=O)O[C@@H]1Cc2cc3c(c(O)c2-c2c(O)c4c(c(OC)c21)C(=O)c1c(O)cccc1C4=O)C(=O)O[C@H](C)C3", "values": [
      {"measurement": "EC50", "setting": "[1]", "result": 30, "unit": "µM"},
      {"measurement": "EC50", "setting": "[2]", "result": 831, "unit": "µM"},
      {"measurement": "EC50", "setting": "[3]", "result": 754, "unit": "µM"}
    ]},
    {"smiles": "COc1c2c(c(O)c3c1[C@H](O)Cc1cc(CC(C)=O)c(C(=O)O)c(O)c1-3)C(=O)c1cccc(O)c1C2=O", "values": [
      {"measurement": "EC50", "setting": "[1]", "result": 25, "unit": "µM"},
      {"measurement": "EC50", "setting": "[2]", "result": 840, "unit": "µM"},
      {"measurement": "EC50", "setting": "[3]", "result": 681, "unit": "µM"}
    ]},
    {"smiles": "COc1c2c(c(O)c3c1C(=O)c1c(O)cccc1C3=O)-c1c(cc3c(c1O)C(=O)OC(C)(OC)C3)CC2", "note": "(centres undefined)", "values": [
      {"measurement": "EC50", "setting": "[1]", "result": 2.7, "unit": "µM"},
      {"measurement": "EC50", "setting": "[2]", "result": 519, "unit": "µM"},
      {"measurement": "EC50", "setting": "[3]", "result": 139, "unit": "µM"}
    ]},
    {"smiles": "CC(C)(C)c1cc(O)ccc1O", "note": "[E319]", "values": [
      {"measurement": "EC50", "setting": "[1]", "result": 10, "unit": "µM"},
      {"measurement": "EC50", "setting": "[2]", "result": 1920, "unit": "µM"},
      {"measurement": "EC50", "setting": "[3]", "result": 482, "unit": "µM"}
    ]}
  ]
}
